Results from paper PMC9977181 (Science Advances, 2023).
Blank lines part the entries; values can stand above or below the compound they belong to.

Columns and labels:
[1] = tested on: HeLa cells; assay: HeLa cell growth assay; assay type: cell-based, human
[2] = molecular target: ATR (Homo sapiens, UniProt Q13535); assay: Western blot of phosphorylated ATR; assay type: cell-based; details: HEK293 cells, NCS-induced DNA damage
Procedure, shortened: (§1)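 HEK293 cells were pretreated 1 h with a test compound titration starting at 1 μM, then given NCS (500 ng/ml) for 1 h. Lysates were resolved on 4–12% bis-tris gels, probed with primary antibodies (1:1000) and HRP secondaries, and detected by ECL on film. The phospho/total band ratio was normalized to DMSO-treated cells. IC50 was obtained by nonlinear fit.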

[3] = tested on: ATM-deficient MDA-MB-231 cells; assay: Growth inhibition with NCS in ATM-deficient MDA-MB-231 cells; assay type: cell-based, human; details: ATM-deficient cell line
[4] = molecular target: T1, ATM (Homo sapiens, UniProt Q13315); assay: Western blot of phosphorylated ATM; assay type: cell-based
T1 sequence (Q13315 whole entry): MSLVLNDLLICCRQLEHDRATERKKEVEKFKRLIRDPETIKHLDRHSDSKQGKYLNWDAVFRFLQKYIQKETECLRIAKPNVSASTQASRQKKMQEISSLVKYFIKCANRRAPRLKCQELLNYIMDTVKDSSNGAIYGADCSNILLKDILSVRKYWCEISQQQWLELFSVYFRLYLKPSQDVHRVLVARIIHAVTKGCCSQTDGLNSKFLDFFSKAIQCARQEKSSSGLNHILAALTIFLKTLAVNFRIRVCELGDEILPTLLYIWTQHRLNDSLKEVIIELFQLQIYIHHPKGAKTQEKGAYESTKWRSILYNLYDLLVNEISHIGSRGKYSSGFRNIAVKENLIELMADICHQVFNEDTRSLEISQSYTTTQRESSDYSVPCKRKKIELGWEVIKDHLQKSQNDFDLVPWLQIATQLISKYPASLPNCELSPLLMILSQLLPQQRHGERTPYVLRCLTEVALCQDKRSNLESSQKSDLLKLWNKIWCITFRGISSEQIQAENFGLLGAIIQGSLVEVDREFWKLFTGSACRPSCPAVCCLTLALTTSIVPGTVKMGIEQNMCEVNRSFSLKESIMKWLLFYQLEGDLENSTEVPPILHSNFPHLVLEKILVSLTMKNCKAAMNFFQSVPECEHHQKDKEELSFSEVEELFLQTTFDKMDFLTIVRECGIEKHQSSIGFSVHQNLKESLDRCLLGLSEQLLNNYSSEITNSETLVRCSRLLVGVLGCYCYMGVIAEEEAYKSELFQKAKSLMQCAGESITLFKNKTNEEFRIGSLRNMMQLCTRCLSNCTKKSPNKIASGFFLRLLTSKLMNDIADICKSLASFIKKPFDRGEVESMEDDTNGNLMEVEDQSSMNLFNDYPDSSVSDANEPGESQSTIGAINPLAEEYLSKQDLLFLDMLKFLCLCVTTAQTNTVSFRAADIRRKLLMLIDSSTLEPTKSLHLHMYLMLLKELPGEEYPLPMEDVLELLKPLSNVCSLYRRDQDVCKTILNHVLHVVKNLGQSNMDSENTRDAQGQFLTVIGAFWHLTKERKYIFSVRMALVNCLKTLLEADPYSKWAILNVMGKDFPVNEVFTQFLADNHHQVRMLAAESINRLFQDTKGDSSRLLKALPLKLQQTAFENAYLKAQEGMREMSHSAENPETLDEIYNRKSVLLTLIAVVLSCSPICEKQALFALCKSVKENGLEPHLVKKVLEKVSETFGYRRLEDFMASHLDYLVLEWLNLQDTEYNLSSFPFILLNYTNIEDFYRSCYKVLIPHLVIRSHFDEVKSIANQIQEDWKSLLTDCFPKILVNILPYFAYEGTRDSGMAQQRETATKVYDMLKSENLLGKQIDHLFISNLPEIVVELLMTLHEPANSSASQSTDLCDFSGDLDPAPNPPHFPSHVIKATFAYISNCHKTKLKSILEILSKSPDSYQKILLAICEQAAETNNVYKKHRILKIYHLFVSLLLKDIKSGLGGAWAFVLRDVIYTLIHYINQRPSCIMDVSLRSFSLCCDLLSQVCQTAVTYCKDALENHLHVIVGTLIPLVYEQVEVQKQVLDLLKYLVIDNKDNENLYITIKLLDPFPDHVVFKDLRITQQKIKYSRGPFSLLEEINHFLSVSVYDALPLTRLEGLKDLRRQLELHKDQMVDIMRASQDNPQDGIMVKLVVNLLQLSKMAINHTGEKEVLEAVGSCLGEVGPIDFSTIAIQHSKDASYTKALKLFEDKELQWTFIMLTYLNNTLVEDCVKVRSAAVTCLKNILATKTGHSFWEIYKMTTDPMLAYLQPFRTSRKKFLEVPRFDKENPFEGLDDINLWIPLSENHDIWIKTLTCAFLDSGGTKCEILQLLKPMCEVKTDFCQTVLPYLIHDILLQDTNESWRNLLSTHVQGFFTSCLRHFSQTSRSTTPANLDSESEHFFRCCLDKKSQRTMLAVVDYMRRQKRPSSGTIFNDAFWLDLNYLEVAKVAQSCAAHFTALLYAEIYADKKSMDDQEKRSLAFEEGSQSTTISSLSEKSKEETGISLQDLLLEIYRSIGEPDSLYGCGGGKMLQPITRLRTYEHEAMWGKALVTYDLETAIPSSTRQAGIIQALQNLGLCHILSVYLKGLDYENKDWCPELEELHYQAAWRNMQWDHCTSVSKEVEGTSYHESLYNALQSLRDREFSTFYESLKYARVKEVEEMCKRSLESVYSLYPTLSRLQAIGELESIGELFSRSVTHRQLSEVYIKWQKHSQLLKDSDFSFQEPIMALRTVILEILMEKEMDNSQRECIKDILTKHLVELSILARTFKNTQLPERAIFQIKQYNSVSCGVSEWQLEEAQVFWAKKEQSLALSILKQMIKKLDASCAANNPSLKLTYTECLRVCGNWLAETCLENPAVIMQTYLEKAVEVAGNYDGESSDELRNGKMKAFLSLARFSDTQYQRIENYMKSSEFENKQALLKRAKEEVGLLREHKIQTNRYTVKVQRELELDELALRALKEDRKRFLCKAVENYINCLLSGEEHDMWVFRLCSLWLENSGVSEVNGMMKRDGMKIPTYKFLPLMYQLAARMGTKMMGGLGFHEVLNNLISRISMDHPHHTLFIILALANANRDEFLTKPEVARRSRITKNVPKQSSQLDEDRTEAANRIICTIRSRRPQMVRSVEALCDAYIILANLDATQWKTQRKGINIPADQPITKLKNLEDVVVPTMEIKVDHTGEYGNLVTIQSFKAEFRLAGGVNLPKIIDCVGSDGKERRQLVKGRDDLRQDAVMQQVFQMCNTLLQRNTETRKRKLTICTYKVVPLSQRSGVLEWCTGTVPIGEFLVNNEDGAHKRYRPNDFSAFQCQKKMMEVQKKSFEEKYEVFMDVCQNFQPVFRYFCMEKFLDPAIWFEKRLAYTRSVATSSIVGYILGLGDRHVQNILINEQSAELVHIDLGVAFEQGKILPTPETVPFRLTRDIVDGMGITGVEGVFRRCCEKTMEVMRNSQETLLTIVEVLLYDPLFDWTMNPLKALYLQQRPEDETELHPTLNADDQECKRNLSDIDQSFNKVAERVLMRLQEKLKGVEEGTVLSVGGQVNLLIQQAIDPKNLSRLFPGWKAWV
Procedure, shortened: as §1

[5] = molecular target: T1, ATM; assay: ATM-SPARK ATM activity in HeLa or T98G cancer cells preincubated with inhibitor; assay type: cell-based; details: HeLa and T98G cells, ATM activated using etoposide
[6] = molecular target: DNA-PK (Homo sapiens, UniProt P78527); assay: Western blot of phosphorylated DNA-PK; assay type: cell-based; details: HEK293 cells, NCS-induced DNA damage
Procedure, shortened: as §1

[7] = molecular target: T1, ATM; assay: ATM-SPARK reporter imaging in living HEK293 cells, ATM activated by etoposide; assay type: cell-based
[8] = molecular target: T1, ATM; assay: ATM-SPARK activation by DNA-damaging drugs in U87 cells; assay type: cell-based
[9] = molecular target: T1, ATM; assay type: cell-based; details: HEK293 cells preincubated with NCS

Compound: O=C1NC(=O)/C(=C\c2ccc3nccnc3c2)S1 [AS605240]
ATM activity in inhibitor-incubated cells (ATM-SPARK signal), screening ([7]; 1 μM compound): blocked ATM

Compound: neocarzinostatin [NCS]
inhibition of cancer cell proliferation by NCS itself ([1]; NCS 180 ng/ml, 3 days): ~ 35%

Compound: CC[C@@]1(O)C(=O)OCc2c1cc1n(c2=O)Cc2cc3ccccc3nc2-1 [camptothecin]
activation of ATM (ATM-SPARK signal) [8]: failed to activate ATM

Continued, in another order:

IC50 [4]: 3.1 ± 0.8 nM
activity against ATM in cancer cells (ATM-SPARK) [5]: potent activity against ATM
Compound: COc1ccc(-c2ccc3ncc4c(c3c2)n(-c2ccc(N3CCNCC3)c(C(F)(F)F)c2)c(=O)n4C)cn1 [BGT226]
sensitization of growth inhibition in response to NCS treatment ([1]; NCS + 4 nM or 11 nM inhibitor (fig. S26)): sensitizes
inhibition of ATR (pATR 1989 Western blot) [2]: no inhibitory activity
effect in growth inhibition when combined with NCS [3]: lost
fold lower activity against DNA-PK than against ATM [6]: 30 fold

inhibitory activity against ATM (ATM-SPARK signal) [7]: no activity against ATM
Compound: CN1CCN(c2ccc(-n3cc(-c4ccncc4OCC4CCNCC4)cn3)cc2)CC1 [MELK-8A]

half-time of ATM-SPARK droplet disassembly [9]: ~ 1.5 min
time to disassembly of ATM-SPARK reporter droplets after inhibitor addition [9]: ≤ 4 min
Compound: O=c1cc(-c2cccc3c2Sc2ccccc2S3)oc(N2CCOCC2)c1 [KU-55933]
